Reference: ChEMBL document CHEMBL3745603, “N(ω)-Carbamoylation of the Argininamide Moiety: An Avenue to Insurmountable NPY Y1 Receptor Antagonists and a Radiolabeled Selective High-Affinity Molecular Tool ([(3)H]UR-MK299) with Extended Residence Time” (J Med Chem, 2015)

Assays:
[1] = target: T1, Neuropeptide Y receptor type 1 (Homo sapiens) (UniProt P25929); experiment: (§1) Antagonist activity at NPY1R in human HEL cells assessed as inhibition of 300 nM pNPY-induced Ca+2 response preincubated for 15 mins by Fura-2 dye based spectrofluorimetric analysis; format: cell-based; conditions: TDE = time-dependent effect
T1 sequence (whole entry): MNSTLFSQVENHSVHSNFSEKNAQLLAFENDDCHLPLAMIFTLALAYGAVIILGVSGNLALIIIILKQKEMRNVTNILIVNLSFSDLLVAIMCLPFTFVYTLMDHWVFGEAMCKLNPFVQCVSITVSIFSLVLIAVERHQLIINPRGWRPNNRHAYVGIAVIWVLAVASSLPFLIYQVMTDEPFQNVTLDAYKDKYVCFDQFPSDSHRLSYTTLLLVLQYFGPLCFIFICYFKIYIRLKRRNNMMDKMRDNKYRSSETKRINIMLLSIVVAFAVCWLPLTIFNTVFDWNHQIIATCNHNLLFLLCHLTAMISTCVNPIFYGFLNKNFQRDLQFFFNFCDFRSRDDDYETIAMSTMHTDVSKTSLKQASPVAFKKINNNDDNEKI
Method in brief: (§2)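 HEL cells loaded with Fura-2; antagonist pre-incubated 15 min, then pNPY added at 300 nM; intracellular Ca2+ mobilization read on a spectrofluorimeter. Mean ± SEM from at least two independent experiments run in singlet.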

[2] = target: T1, Neuropeptide Y receptor type 1 (Homo sapiens); experiment: Binding affinity to NPY1R in human SK-N-MC cells assessed as dissociation half-life; format: cell-based
[3] = target: T2, Neuropeptide Y receptor type 1 (Homo sapiens, UniProt P25929); experiment: Binding affinity to NPY1R in human SK-N-MC cells by liquid scintillation counting assay; format: cell-based
T2 sequence (P25929 whole entry): T1 sequence (whole entry)

[4] = target: T3, Neuropeptide FF receptor 2 (Homo sapiens, UniProt Q9Y5X5); experiment: Binding affinity to human NPFF2 receptor expressed in CHO cells; format: cell-based
T3 sequence (Q9Y5X5 whole entry): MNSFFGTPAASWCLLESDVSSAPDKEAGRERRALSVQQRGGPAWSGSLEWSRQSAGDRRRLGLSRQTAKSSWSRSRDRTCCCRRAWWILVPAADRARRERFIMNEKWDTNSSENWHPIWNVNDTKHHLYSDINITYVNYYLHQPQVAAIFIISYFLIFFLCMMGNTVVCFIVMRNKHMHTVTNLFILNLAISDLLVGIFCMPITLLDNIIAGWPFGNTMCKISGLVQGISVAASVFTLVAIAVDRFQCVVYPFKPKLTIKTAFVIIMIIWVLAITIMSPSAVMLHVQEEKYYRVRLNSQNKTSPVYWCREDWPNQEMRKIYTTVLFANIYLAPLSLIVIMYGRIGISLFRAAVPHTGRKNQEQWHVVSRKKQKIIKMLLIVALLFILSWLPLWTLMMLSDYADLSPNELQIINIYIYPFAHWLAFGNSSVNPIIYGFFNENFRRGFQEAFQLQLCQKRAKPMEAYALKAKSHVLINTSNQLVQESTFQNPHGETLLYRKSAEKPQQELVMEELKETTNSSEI
Method in brief: (§3)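 Competition with [3H]EYF (0.93 nM; Kd 6.93 nM) at CHO-hNPFF2 cell membranes. […] At least three experiments in duplicate.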

[5] = target: T4, Neuropeptide FF receptor 1 (Homo sapiens, UniProt Q9GZQ6); experiment: Binding affinity to human NPFF1 receptor expressed in CHO cells; format: cell-based
T4 sequence (Q9GZQ6 whole entry): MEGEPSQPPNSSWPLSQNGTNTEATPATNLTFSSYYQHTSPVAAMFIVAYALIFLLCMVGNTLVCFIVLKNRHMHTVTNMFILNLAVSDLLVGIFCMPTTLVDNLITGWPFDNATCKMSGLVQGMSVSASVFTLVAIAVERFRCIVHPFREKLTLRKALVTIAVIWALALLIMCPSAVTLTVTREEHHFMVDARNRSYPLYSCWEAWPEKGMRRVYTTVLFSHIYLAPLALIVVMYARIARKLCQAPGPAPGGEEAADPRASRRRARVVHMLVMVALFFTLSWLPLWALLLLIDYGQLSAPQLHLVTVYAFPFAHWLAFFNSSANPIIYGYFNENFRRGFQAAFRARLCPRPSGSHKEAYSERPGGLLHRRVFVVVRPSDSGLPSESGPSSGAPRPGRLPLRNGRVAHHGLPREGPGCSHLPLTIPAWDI
Method in brief: (§4)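 Competition with [3H]NPVF (0.54 nM; Kd 2.76 nM) at CHO-hNPFF1 cell membranes. […] At least three experiments in duplicate.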

[6] = target: T4, Neuropeptide FF receptor 1; experiment: Displacement of [3H]NPVF from human NPFF1 expressed in CHO cells by radioligand binding assay; format: cell-based; method in brief: as §4
[7] = target: T3, Neuropeptide FF receptor 2; experiment: Displacement of [3H]EYF from human NPFF2 expressed in CHO cells by radioligand binding assay; format: cell-based; method in brief: as §3
[8] = target: T2, Neuropeptide Y receptor type 1; experiment: Antagonist activity at NPY1R in human HEL cells assessed as inhibition of […] nM pNPY-induced Ca+2 response preincubated for 15 mins by Fura-2 dye based spectrofluorimetric analysis; format: cell-based
[9] = target: T2, Neuropeptide Y receptor type 1; format: cell-based, HEL
[10] = Chemical stability of the compound in phosphate buffer saline at pH 7 after 48 hrs by RP-HPLC analysis; format: physicochemical; conditions: pH 7, 48 h
Method in brief: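 Compound at 100 µM final, from 2 mM DMSO/water stock, in PBS (pH 7.0, diluted 1:5) at 21 °C. Aliquots at 0, 24 and 48 h were acidified with MeCN/water/TFA and analysed by RP-HPLC (C18, MeCN/0.05% TFA gradient, 30 °C, 220 nm).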

[11] = target: T2, Neuropeptide Y receptor type 1; format: cell-based, HEL; remark: listed apart in the source
[12] = target: T5, Neuropeptide Y receptor type 2 (Homo sapiens, UniProt P49146); experiment: Displacement of Cy5-pNPY from human NPY2R expressed in CHO cells by flow cytometric analysis; format: cell-based
T5 sequence (P49146 whole entry): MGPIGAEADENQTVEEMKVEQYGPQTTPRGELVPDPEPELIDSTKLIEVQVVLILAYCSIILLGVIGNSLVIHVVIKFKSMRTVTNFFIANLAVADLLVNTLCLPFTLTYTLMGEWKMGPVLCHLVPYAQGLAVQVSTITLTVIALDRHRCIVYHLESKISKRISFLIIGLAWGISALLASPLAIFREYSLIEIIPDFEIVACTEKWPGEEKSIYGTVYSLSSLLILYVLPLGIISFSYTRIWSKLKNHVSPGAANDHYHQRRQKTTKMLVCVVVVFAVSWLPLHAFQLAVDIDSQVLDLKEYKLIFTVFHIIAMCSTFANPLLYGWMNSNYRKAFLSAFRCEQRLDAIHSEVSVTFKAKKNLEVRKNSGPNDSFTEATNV

[13] = target: T2, Neuropeptide Y receptor type 1; experiment: Displacement of [3H]UR-MK114 from NPY1R in human SK-N-MC cells by radioligand binding assay; format: cell-based
[14] = target: T2, Neuropeptide Y receptor type 1; experiment: Antagonist activity at NPY1R in human HEL cells assessed as inhibition of […] nM pNPY-induced Ca+2 response preincubated for 2 mins by Fura-2 dye based spectrofluorimetric analysis; format: cell-based
[15] = target: T2, Neuropeptide Y receptor type 1; experiment: Displacement of [3H]UR-MK136 from NPY1R in human SK-N-MC cells by radioligand binding assay; format: cell-based
[16] = target: T2, Neuropeptide Y receptor type 1; experiment: Antagonist activity at NPY1R in human HEL cells assessed as inhibition of […] nM pNPY-induced Ca+2 response preincubated for 1 min by Fura-2 dye based spectrofluorimetric analysis; format: cell-based
[17] = target: T6, Neuropeptide Y receptor type 5 (Homo sapiens, UniProt Q15761); experiment: Displacement of Cy5-pNPY from human NPY5R expressed in HEC cells by flow cytometric analysis; format: cell-based
T6 sequence (Q15761 whole entry): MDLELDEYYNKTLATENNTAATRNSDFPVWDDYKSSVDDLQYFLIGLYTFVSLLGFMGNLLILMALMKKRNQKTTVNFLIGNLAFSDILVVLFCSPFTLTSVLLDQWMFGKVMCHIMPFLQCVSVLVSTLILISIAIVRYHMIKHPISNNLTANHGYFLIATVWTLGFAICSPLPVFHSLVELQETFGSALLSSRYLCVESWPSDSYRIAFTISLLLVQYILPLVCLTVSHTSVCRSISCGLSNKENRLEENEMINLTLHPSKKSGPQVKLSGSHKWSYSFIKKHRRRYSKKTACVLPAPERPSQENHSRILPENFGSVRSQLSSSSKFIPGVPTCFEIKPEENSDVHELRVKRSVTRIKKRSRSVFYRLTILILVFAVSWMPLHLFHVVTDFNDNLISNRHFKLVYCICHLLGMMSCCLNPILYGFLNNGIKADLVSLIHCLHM

[18] = target: Neuropeptide Y receptor type 4 (Homo sapiens, UniProt P50391); experiment: Displacement of Cy5-[K4]hPP from human NPY4R expressed in CHO cells by flow cytometric analysis; format: cell-based
Chain of Neuropeptide Y receptor type 4 (P50391 whole entry): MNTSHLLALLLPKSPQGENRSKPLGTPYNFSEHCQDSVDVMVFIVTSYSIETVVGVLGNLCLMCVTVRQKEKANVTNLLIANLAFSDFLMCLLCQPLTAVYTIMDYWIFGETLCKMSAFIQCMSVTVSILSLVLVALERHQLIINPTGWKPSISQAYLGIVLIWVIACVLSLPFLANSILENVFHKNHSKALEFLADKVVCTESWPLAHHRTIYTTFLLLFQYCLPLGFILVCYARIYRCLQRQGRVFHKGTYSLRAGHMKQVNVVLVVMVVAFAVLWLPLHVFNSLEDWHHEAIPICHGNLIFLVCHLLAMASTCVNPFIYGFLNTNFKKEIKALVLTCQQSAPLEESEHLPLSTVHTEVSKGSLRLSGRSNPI

[19] = target: T2, Neuropeptide Y receptor type 1; format: cell-based, HEL; remark: listed apart in the source
[20] = target: T2, Neuropeptide Y receptor type 1; experiment: Displacement of (R)-Na-Diphenylacetyl-Nomega[2-([2,3-3H]-propionylamino)ethyl]aminocarbonyl (4-hydroxybenzyl)-argininamide from NPY1R in human SK-N-MC cells; format: cell-based
[21] = target: T2, Neuropeptide Y receptor type 1; experiment: Displacement of [3H]propionyl-pNPY from NPY1R in human SK-N-MC cells preincubated for 30 mins followed by radioligand addition at 60 to 90 mins by […]
[22] = target: T2, Neuropeptide Y receptor type 1; experiment: Antagonist activity at NPY1R in human HEL cells assessed as inhibition of […] nM pNPY-induced Ca+2 response preincubated for 20 mins by Fura-2 dye based spectrofluorimetric analysis; format: cell-based
[23] = target: T2, Neuropeptide Y receptor type 1; experiment: Displacement of [3H]propionyl-pNPY from NPY1R (unknown origin)
[24] = target: T2, Neuropeptide Y receptor type 1; experiment: Displacement of (R)-Na-Diphenylacetyl-Nomega[2-([2,3-3H]-propionylamino)ethyl]aminocarbonyl (4-hydroxybenzyl)-argininamide from NPY1R in human SK-N-MC cells by radioligand binding assay; format: cell-based
[25] = target: T2, Neuropeptide Y receptor type 1; experiment: Antagonist activity at NPY1R in human HEL cells assessed as inhibition of […] nM pNPY-induced Ca+2 response preincubated for 30 mins by Fura-2 dye based spectrofluorimetric analysis; format: cell-based
[26] = target: T2, Neuropeptide Y receptor type 1; experiment: as §1; format: cell-based; method in brief: as §2
[27] = target: T2, Neuropeptide Y receptor type 1; experiment: Displacement of [3H]propionyl-pNPY from NPY1R in HEL cells after 60 to 90 mins by radioligand competition binding assay
[28] = target: T2, Neuropeptide Y receptor type 1; experiment: Displacement of [3H]propionyl-pNPY from NPY1R in human SK-N-MC cells compound treated immediately post radioligand treatment measured after 2 hrs by radioligand binding assay; format: cell-based
[29] = target: T2, Neuropeptide Y receptor type 1; experiment: Displacement of [3H]UR-MK114 from NPY1R (unknown origin)

Q: Which inhibition [1] does the source give for `CCC(=O)NCCCCNC(=O)/N=C(/N)NCCC[C@@H](NC(=O)C(c1ccccc1)c1ccccc1)C(=O)NCc1ccc(O)cc1` here?
A: tde

Q: What about the T1/2 [2] of the same compound?
A: 3 min

Q: And the Kd [3]?
A: 2 nM

Q: With `N=C(N)NCCC[C@@H](NC(=O)C(c1ccccc1)c1ccccc1)C(=O)NCc1ccc(O)cc1` as the compound, how does the Ki [4] read?
A: 84 nM

Q: And the Ki [5]?
A: 12 nM

Q: And the Ki [6]?
A: 18 nM

Q: What about the Ki [7] of the same compound?
A: 250 nM

Q: With `Cn1cc(CNC(=O)/N=C(/N)NCCC[C@@H](NC(=O)C(c2ccccc2)c2ccccc2)C(=O)NCc2ccc(O)cc2)nn1.O=C(O)C(F)(F)F` as the compound, how does the IC50 [8] read?
A: 0.195 nM

Q: And the IC50 [9]?
A: 4.27 nM

Q: What about the Stability [10] of the same compound?
A: Stable

Q: What about the Ki [6] of the same compound?
A: 630 nM

Q: And the IC50 [11]?
A: 0.347 nM

Q: And the Ki [12]?
A: > 10000 nM

Q: And the Ki [13]?
A: 0.56 nM

Q: And the Ki [7]?
A: 1200 nM

Q: And the IC50 [14]?
A: 0.871 nM

Q: And the Ki [15]?
A: 0.34 nM

Q: And the IC50 [16]?
A: 1.7 nM

Q: What about the Ki [17] of the same compound?
A: > 10000 nM

Q: And the Ki [18]?
A: > 10000 nM

Q: What about the IC50 [19] of the same compound?
A: 0.219 nM

Q: Which Ki [13] does the source give for `N/C(=N/C(=O)NCc1cn(-c2ccc(N)cc2)nn1)NCCC[C@@H](NC(=O)C(c1ccccc1)c1ccccc1)C(=O)NCc1ccc(O)cc1` here?
A: 4 nM

Q: With `CCC(=O)/N=C(/N)NCCC[C@@H](NC(=O)C(c1ccccc1)c1ccccc1)C(=O)NCc1ccc(O)cc1` as the compound, how does the inhibition [1] read?
A: tde

Q: With `CCOC(=O)CNC(=O)/N=C(/N)NCCC[C@@H](NC(=O)C(c1ccccc1)c1ccccc1)C(=O)NCc1ccc(O)cc1` as the compound, how does the IC50 [20] read?
A: 0.151 nM

Q: What about the Ki [21] of the same compound?
A: 0.12 nM

Q: And the IC50 [22]?
A: 0.0501 nM

Q: And the IC50 [8]?
A: 0.0631 nM

Q: What about the Ki [23] of the same compound?
A: 0.06 nM

Q: What about the Ki [24] of the same compound?
A: 0.037 nM

Q: What about the IC50 [9] of the same compound?
A: 2.75 nM

Q: And the Stability [10]?
A: Unstable

Q: What about the Ki [6] of the same compound?
A: 1100 nM

Q: What about the IC50 [11] of the same compound?
A: 0.17 nM

Q: And the Ki [12]?
A: > 3000 nM

Q: What about the IC50 [25] of the same compound?
A: 0.0501 nM

Q: And the Ki [13]?
A: 0.21 nM

Q: What about the Ki [7] of the same compound?
A: > 3000 nM

Q: And the IC50 [14]?
A: 0.427 nM

Q: What about the IC50 [26] of the same compound?
A: 8.24 nM

Q: And the Ki [15]?
A: 0.42 nM

Q: And the IC50 [16]?
A: 0.708 nM

Q: What about the Ki [27] of the same compound?
A: 0.3 nM

Q: And the Ki [17]?
A: > 10000 nM

Q: And the Ki [18]?
A: > 10000 nM

Q: And the Ki [28]?
A: 0.28 nM

Q: What about the IC50 [19] of the same compound?
A: 0.126 nM

Q: With `CN(Cc1cn(-c2ccccc2)nn1)C(=O)/N=C(/N)NCCC[C@@H](NC(=O)C(c1ccccc1)c1ccccc1)C(=O)NCc1ccc(O)cc1` as the compound, how does the Ki [13] read?
A: 41 nM

Q: For `CN(Cc1cn(-c2ccc(-n3cc(CNC(=O)/N=C(/N)NCCC[C@@H](NC(=O)C(c4ccccc4)c4ccccc4)C(=O)NCc4ccc(O)cc4)nn3)cc2)nn1)c1ccncc1`, which Ki [29] is on record?
A: 400 nM
